From ChEMBL document CHEMBL1123045, “Synthesis of high specific activity [75Br]- and [77Br]bromperidol and tissue distribution studies in the rat” (J Med Chem, 1985)

Columns and labels:
[1] = test system: Rattus norvegicus; assay: Distribution in rat uterus 5 min after intravenous administration, injected dose/gm; format: ADME, organism-based; conditions: in vivo
In short: (§1)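 Female Sprague-Dawley rats (300-320 g) under light ether anesthesia received a single injection of [77Br]-labeled tracer (50-100 µCi in 0.1 mL 0.9% NaCl, pH 3) into the femoral vein. Groups of five were decapitated at set times after a cardiac-puncture blood sample. Organs were dissected, blotted and weighed, and counted in a NaI(Tl) well γ-counter. Values are %ID/g against an injectate standard, mean ± SD (n=5).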

[2] = test system: Rattus norvegicus; assay: Distribution in blood of rat, 2 hr after intravenous administration, injected dose/gm; format: ADME, organism-based; conditions: in vivo
In short: (§2)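 [77Br]Bromperidol at high specific activity (50-100 µCi in 0.1 mL 0.9% NaCl, pH 3) given into the femoral vein of 300-320-g female Sprague-Dawley rats under light ether anesthesia. At each time point, groups of five were decapitated after cardiac-puncture blood sampling. Organs were dissected, blotted, weighed and gamma-counted against an injectate standard. Values are % injected dose/g, mean ± SD, n=5.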

[3] = test system: Rattus norvegicus; assay: Distribution in rat heart 30 min after intravenous administration, injected dose/gm; format: ADME, organism-based; conditions: in vivo, 0.5 h; in short: as §2
[4] = test system: Rattus norvegicus; assay: Distribution in rat skin 6 hr after intravenous administration, injected dose/gm; format: ADME, organism-based; conditions: in vivo; in short: as §1
[5] = test system: Rattus norvegicus; assay: Distribution in rat kidney, 2 hr after intravenous administration, injected dose/gm; format: ADME, organism-based; conditions: in vivo; in short: as §2
[6] = test system: Rattus norvegicus; assay: Distribution in rat kidney, 4 hr after intravenous administration, injected dose/gm; format: ADME, organism-based; conditions: in vivo; in short: as §2
[7] = test system: Rattus norvegicus; assay: Distribution in rat lungs 2 hr after intravenous administration, injected dose/gm; format: ADME, organism-based, Lung; conditions: in vivo; in short: as §1
[8] = test system: Rattus norvegicus; assay: Distribution in rat pancreas 6 hr after intravenous administration, injected dose/gm; format: ADME, organism-based; conditions: in vivo; in short: as §1
[9] = test system: Rattus norvegicus; assay: Distribution in rat intestine 6 hr after intravenous administration, injected dose/gm; format: ADME, organism-based; conditions: in vivo; in short: as §2
[10] = test system: Rattus norvegicus; assay: Distribution in rat lungs 1 hr after intravenous administration, injected dose/gm; format: ADME, organism-based, Lung; conditions: in vivo; in short: as §1
[11] = test system: Rattus norvegicus; assay: Distribution in rat muscle 6 hr after intravenous administration, injected dose/gm; format: ADME, organism-based, Muscle tissue; conditions: in vivo; in short: as §1
[12] = test system: Rattus norvegicus; assay: Distribution in brain of rat, 2 hr after intravenous administered, injected dose/gm; format: ADME, organism-based; conditions: in vivo; in short: as §2
[13] = test system: Rattus norvegicus; assay: Distribution in brain of rat, 5 min after intravenous administered, injected dose/gm; format: ADME, organism-based; conditions: in vivo; in short: as §2
[14] = test system: Rattus norvegicus; assay: Distribution in rat heart 4 hr after intravenous administration, injected dose/gm; format: ADME, organism-based; conditions: in vivo; in short: as §2
[15] = test system: Rattus norvegicus; assay: Distribution in rat uterus 30 min after intravenous administration, injected dose/gm; format: ADME, organism-based; conditions: in vivo, 0.5 h; in short: as §1
[16] = test system: Rattus norvegicus; assay: Distribution in blood of rat, 6 hr after intravenous administration, injected dose/gm; format: ADME, organism-based; conditions: in vivo; in short: as §2
[17] = test system: Rattus norvegicus; assay: Distribution in rat kidney, 6 hr after intravenous administration, injected dose/gm; format: ADME, organism-based; conditions: in vivo; in short: as §2
[18] = test system: Rattus norvegicus; assay: Distribution in rat liver 30 min after intravenous administration, injected dose/gm; format: ADME, organism-based; conditions: in vivo, 0.5 h; in short: as §1
[19] = test system: Rattus norvegicus; assay: Distribution in rat lungs 6 hr after intravenous administration, injected dose/gm; format: ADME, organism-based, Lung; conditions: in vivo; in short: as §1
[20] = test system: Rattus norvegicus; assay: Distribution in blood of rat 5 min after intravenous administration, injected dose/gm; format: ADME, organism-based; conditions: in vivo; in short: as §2
[21] = test system: Rattus norvegicus; assay: Distribution in rat spleen 6 hr after intravenous administration, injected dose/gm; format: ADME, organism-based; conditions: in vivo; in short: as §1
[22] = test system: Rattus norvegicus; assay: Distribution in rat muscle 1 hr after intravenous administration, injected dose/gm; format: ADME, organism-based, Muscle tissue; conditions: in vivo; in short: as §1
[23] = test system: Rattus norvegicus; assay: Distribution in blood of rat, 4 hr after intravenous administration, injected dose/gm; format: ADME, organism-based; conditions: in vivo; in short: as §2
[24] = test system: Rattus norvegicus; assay: Distribution in rat lungs 8 hr after intravenous administration, injected dose/gm; format: ADME, organism-based, Lung; conditions: in vivo; in short: as §1
[25] = test system: Rattus norvegicus; assay: Distribution in rat muscle 2 hr after intravenous administration, injected dose/gm; format: ADME, organism-based, Muscle tissue; conditions: in vivo; in short: as §1
[26] = test system: Rattus norvegicus; assay: Distribution in rat heart 15 min after intravenous administration, injected dose/gm; format: ADME, organism-based; conditions: in vivo, 0.25 h; in short: as §2
[27] = test system: Rattus norvegicus; assay: Distribution in rat spleen 5 min after intravenous administration, injected dose/gm; format: ADME, organism-based; conditions: in vivo; in short: as §1
[28] = test system: Rattus norvegicus; assay: Distribution in rat spleen 2 hr after intravenous administration, injected dose/gm; format: ADME, organism-based; conditions: in vivo; in short: as §1
[29] = test system: Rattus norvegicus; assay: Distribution in rat spleen 30 min after intravenous administration, injected dose/gm; format: ADME, organism-based; conditions: in vivo, 0.5 h; in short: as §1
[30] = test system: Rattus norvegicus; assay: Distribution in rat kidney, 15 min after intravenous administration, injected dose/gm; format: ADME, organism-based; conditions: in vivo, 0.25 h; in short: as §2
[31] = test system: Rattus norvegicus; assay: Distribution in brain of rat, 15 min after intravenous administered, injected dose/gm; format: ADME, organism-based; conditions: in vivo, 0.25 h; in short: as §2
[32] = test system: Rattus norvegicus; assay: Distribution in rat heart 8 hr after intravenous administration, injected dose/gm; format: ADME, organism-based; conditions: in vivo; in short: as §2
[33] = test system: Rattus norvegicus; assay: Distribution in rat uterus 15 min after intravenous administration, injected dose/gm; format: ADME, organism-based; conditions: in vivo, 0.25 h; in short: as §1
[34] = test system: Rattus norvegicus; assay: Distribution in rat lungs 5 min after intravenous administration, injected dose/gm; format: ADME, organism-based, Lung; conditions: in vivo; in short: as §1
[35] = test system: Rattus norvegicus; assay: Distribution in rat intestine 8 hr after intravenous administration, injected dose/gm; format: ADME, organism-based; conditions: in vivo; in short: as §2
[36] = test system: Rattus norvegicus; assay: Distribution in rat kidney, 1 hr after intravenous administration, injected dose/gm; format: ADME, organism-based; conditions: in vivo; in short: as §2
[37] = test system: Rattus norvegicus; assay: Distribution in rat skin 1 hr after intravenous administration, injected dose/gm; format: ADME, organism-based; conditions: in vivo; in short: as §1
[38] = test system: Rattus norvegicus; assay: Distribution in rat fat 6 hr after intravenous administration, injected dose/gm; format: ADME, organism-based, Adipose tissue; conditions: in vivo; in short: as §2
[39] = test system: Rattus norvegicus; assay: Distribution in rat muscle 5 min after intravenous administration, injected dose/gm; format: ADME, organism-based, Muscle tissue; conditions: in vivo; in short: as §1
[40] = test system: Rattus norvegicus; assay: Distribution in rat intestine 30 min after intravenous administration, injected dose/gm; format: ADME, organism-based; conditions: in vivo, 0.5 h; in short: as §2
[41] = test system: Rattus norvegicus; assay: Distribution in rat uterus 2 hr after intravenous administration, injected dose/gm; format: ADME, organism-based; conditions: in vivo; in short: as §1
[42] = test system: Rattus norvegicus; assay: Distribution in rat fat 30 min after intravenous administration, injected dose/gm; format: ADME, organism-based, Adipose tissue; conditions: in vivo, 0.5 h; in short: as §2
[43] = test system: Rattus norvegicus; assay: Distribution in rat heart 2 hr after intravenous administration, injected dose/gm; format: ADME, organism-based; conditions: in vivo; in short: as §2
[44] = test system: Rattus norvegicus; assay: Distribution in rat fat 8 hr after intravenous administration, injected dose/gm; format: ADME, organism-based, Adipose tissue; conditions: in vivo; in short: as §2
[45] = test system: Rattus norvegicus; assay: Distribution in rat lungs 15 min after intravenous administration, injected dose/gm; format: ADME, organism-based, Lung; conditions: in vivo, 0.25 h; in short: as §1
[46] = test system: Rattus norvegicus; assay: Distribution in rat kidney, 5 min after intravenous administration, injected dose/gm; format: ADME, organism-based; conditions: in vivo; in short: as §2
[47] = test system: Rattus norvegicus; assay: Distribution in rat intestine 2 hr after intravenous administration, injected dose/gm; format: ADME, organism-based; conditions: in vivo; in short: as §2
[48] = test system: Rattus norvegicus; assay: Distribution in rat intestine 4 hr after intravenous administration, injected dose/gm; format: ADME, organism-based; conditions: in vivo; in short: as §2
[49] = test system: Rattus norvegicus; assay: Distribution in blood of rat, 15 min after intravenous administration, injected dose/gm; format: ADME, organism-based; conditions: in vivo, 0.25 h; in short: as §2
[50] = test system: Rattus norvegicus; assay: Distribution in rat muscle 4 hr after intravenous administration, injected dose/gm; format: ADME, organism-based, Muscle tissue; conditions: in vivo; in short: as §1

Q: Which Distribution [1] does the source give for O=C(CCCN1CCC(O)(c2ccc(Br)cc2)CC1)c1ccc(F)cc1 [BROMPERIDOL] here?
A: The Distribution was 1.91%.

Q: What about the Distribution [2] of the same compound?
A: Its Distribution is 0.05%.

Q: What about the Distribution [3] of the same compound?
A: Its Distribution is 1.07%.

Q: What about the Distribution [4] of the same compound?
A: The Distribution was 0.14%.

Q: And the Distribution [5]?
A: The Distribution was 2.93%.

Q: And the Distribution [6]?
A: Its Distribution is 1.95%.

Q: And the Distribution [7]?
A: The Distribution was 2.1%.

Q: And the Distribution [8]?
A: The Distribution was 2.83%.

Q: And the Distribution [9]?
A: Its Distribution is 0.98%.

Q: And the Distribution [10]?
A: Its Distribution is 4.19%.

Q: What about the Distribution [11] of the same compound?
A: The Distribution was 0.13%.

Q: And the Distribution [12]?
A: The Distribution was 1.85%.

Q: What about the Distribution [13] of the same compound?
A: Its Distribution is 2.26%.

Q: And the Distribution [14]?
A: Its Distribution is 0.36%.

Q: What about the Distribution [15] of the same compound?
A: Its Distribution is 3%.

Q: What about the Distribution [16] of the same compound?
A: Its Distribution is 0.03%.

Q: And the Distribution [17]?
A: Its Distribution is 1.93%.

Q: What about the Distribution [18] of the same compound?
A: The Distribution was 2.5%.

Q: And the Distribution [19]?
A: Its Distribution is 1.24%.

Q: And the Distribution [20]?
A: The Distribution was 0.12%.

Q: What about the Distribution [21] of the same compound?
A: The Distribution was 1.76%.

Q: And the Distribution [22]?
A: The Distribution was 0.18%.

Q: And the Distribution [23]?
A: Its Distribution is 0.06%.

Q: And the Distribution [24]?
A: Its Distribution is 1.14%.

Q: What about the Distribution [25] of the same compound?
A: Its Distribution is 0.15%.

Q: What about the Distribution [26] of the same compound?
A: Its Distribution is 1.37%.

Q: And the Distribution [27]?
A: Its Distribution is 3.02%.

Q: And the Distribution [28]?
A: Its Distribution is 2.69%.

Q: And the Distribution [29]?
A: Its Distribution is 4.43%.

Q: And the Distribution [30]?
A: The Distribution was 4.69%.

Q: And the Distribution [31]?
A: Its Distribution is 3.04%.

Q: And the Distribution [32]?
A: The Distribution was 0.3%.

Q: And the Distribution [33]?
A: The Distribution was 2.24%.

Q: And the Distribution [34]?
A: Its Distribution is 13.6%.

Q: And the Distribution [35]?
A: Its Distribution is 0.85%.

Q: And the Distribution [36]?
A: Its Distribution is 4.11%.

Q: And the Distribution [37]?
A: Its Distribution is 0.2%.

Q: And the Distribution [38]?
A: Its Distribution is 0.19%.

Q: And the Distribution [39]?
A: The Distribution was 0.32%.

Q: And the Distribution [40]?
A: Its Distribution is 0.83%.

Q: What about the Distribution [41] of the same compound?
A: Its Distribution is 1.07%.

Q: What about the Distribution [42] of the same compound?
A: Its Distribution is 0.2%.

Q: And the Distribution [43]?
A: The Distribution was 0.46%.

Q: What about the Distribution [44] of the same compound?
A: The Distribution was 0.18%.

Q: And the Distribution [45]?
A: Its Distribution is 6.29%.

Q: What about the Distribution [46] of the same compound?
A: Its Distribution is 4.96%.

Q: What about the Distribution [47] of the same compound?
A: The Distribution was 0.82%.

Q: And the Distribution [48]?
A: The Distribution was 0.76%.

Q: What about the Distribution [49] of the same compound?
A: The Distribution was 0.11%.

Q: And the Distribution [50]?
A: The Distribution was 0.12%.
